Laboratory results published in ChEMBL document CHEMBL1147105, “In vitro and in vivo activities of PD 0305970 and PD 0326448, new bacterial gyrase/topoisomerase inhibitors with potent antibacterial activities versus multidrug-resistant gram-positive and fastidious organism groups” (2007).

Legend:
Moraxella catarrhalis [1] = assay: Antibacterial activity against beta-lactamase negative Moraxella catarrhalis; assay type: functional
Corynebacterium jeikeium = assay: Antibacterial activity against Corynebacterium jeikeium; assay type: functional
How it was run: (§1)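 Broth microdilution MIC following CLSI guidelines, in cation-adjusted Mueller-Hinton broth containing 3% lysed horse blood, incubated at 35°C. Clinical isolates with identity confirmed. Reported as MIC range, MIC50 and MIC90.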

Staphylococcus warneri = assay: Antibacterial activity against Staphylococcus warneri; assay type: functional
How it was run: (§2)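 Broth microdilution MIC following CLSI guidelines, in cation-adjusted Mueller-Hinton broth, incubated at 35°C. Recent clinical isolates and reference strains, with identity confirmed by automated and standard microbiological methods. Results reported as MIC range, MIC50 and MIC90.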

Streptococcus pneumoniae [2] = assay: Antibacterial activity against penicillin-susceptible Streptococcus pneumoniae; assay type: functional
How it was run: (§3)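 Broth microdilution MIC per CLSI guidelines, incubated at 35°C. Cation-adjusted Mueller-Hinton broth for nonfastidious organisms and staphylococci. Streptococci tested in the same broth with 3% lysed horse blood. Anaerobes tested in supplemented Brucella broth inside an anaerobe chamber (5% CO2, 5% H2, 90% N2), read after 48 h. Strains were mainly recent clinical isolates with confirmed identity.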

Clostridioides difficile = assay: Antibacterial activity against Clostridium difficile; assay type: functional
How it was run: (§4)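 Anaerobic broth microdilution MIC following CLSI guidelines, in supplemented Brucella broth. Run in an anaerobe chamber under 5% CO2, 5% H2 and 90% N2 at 35°C, and read after 48 h. Reported as MIC range, MIC50 and MIC90.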

Morganella morganii = assay: Antibacterial activity against Morganella morganii; assay type: functional; how it was run: as §2
Streptococcus viridans = assay: Antibacterial activity against Streptococcus viridans; assay type: functional
How it was run: (§5)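 Broth microdilution MIC following CLSI guidelines, in cation-adjusted Mueller-Hinton broth with 3% lysed horse blood. Plates incubated at 35°C. Clinical isolates and reference strains, with identity confirmed by standard microbiological methods.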

Staphylococcus aureus = assay: Antibacterial activity against oxacillin and levofloxacin-resistant Staphylococcus aureus; assay type: functional; how it was run: as §3
Moraxella catarrhalis [3] = assay: Antibacterial activity against beta-lactamase positive Moraxella catarrhalis; assay type: functional
Legionella pneumophila = assay: Antibacterial activity against Legionella pneumophila; assay type: functional
How it was run: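 Broth microdilution MIC per CLSI guidelines, run in buffered yeast extract α-ketoglutarate broth at 35°C and read after 48 h.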

[4] = test system: Staphylococcus epidermidis; assay: Antibacterial activity against oxacillin-resistant Staphylococcus epidermidis; assay type: functional; how it was run: as §3
Neisseria meningitidis = assay: Antibacterial activity against Neisseria meningitidis; assay type: functional
How it was run: (§6)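 MIC by broth microdilution in gonococcal broth, incubated at 35°C in 5% CO2. Reported as MIC range, MIC50 and MIC90.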

Bacteroides fragilis = assay: Antibacterial activity against Bacteroides fragilis; assay type: functional; how it was run: as §4
Bacteroides ovatus = assay: Antibacterial activity against Bacteroides ovatus; assay type: functional; how it was run: as §4
Escherichia coli = assay: Antibacterial activity against Escherichia coli; assay type: functional; how it was run: as §2
Klebsiella pneumoniae = assay: Antibacterial activity against beta-lactamase positive Klebsiella pneumoniae; assay type: functional
How it was run: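 MIC by CLSI broth microdilution for nonfastidious organisms, in cation-adjusted Mueller-Hinton broth incubated at 35°C.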

Hoylesella oralis = assay: Antibacterial activity against Prevotella oralis; assay type: functional; how it was run: as §4
Anaerococcus prevotii = assay: Antibacterial activity against Peptostreptococcus prevotii; assay type: functional; how it was run: as §4
Corynebacterium sp. = assay: Antibacterial activity against Corynebacterium sp.; assay type: functional; how it was run: as §1
Finegoldia magna = assay: Antibacterial activity against Peptostreptococcus magnus; assay type: functional; how it was run: as §4
[5] = test system: Parabacteroides distasonis; assay: Antimicrobial activity against Bacteroides distasonis; assay type: functional
How it was run: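 Anaerobic broth microdilution MIC following CLSI guidelines, in supplemented Brucella broth. Incubated at 35°C in a chamber under 5% CO2, 5% H2 and 90% N2. Read after 48 h.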

Enterococcus faecium [6] = assay: Antibacterial activity against VanA-resistant Enterococcus faecium; assay type: functional; how it was run: as §3
Haemophilus influenzae = assay: Antibacterial activity against beta-lactamase positive Haemophilus influenzae; assay type: functional
How it was run: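 Broth microdilution MIC following CLSI guidelines, in Haemophilus test medium at 35°C.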

Enterococcus faecium [7] = assay: Antibacterial activity against VanB-resistant Enterococcus faecium; assay type: functional; how it was run: as §3
Shigella dysenteriae = assay: Antibacterial activity against Shigella dysenteriae; assay type: functional
Streptococcus pyogenes = assay: Antibacterial activity against Streptococcus pyogenes; assay type: functional; how it was run: as §5
[8] = test system: Staphylococcus saprophyticus; assay: Antibacterial activity against Staphylococcus saprophyticus; assay type: functional; how it was run: as §2
Acinetobacter sp. = assay: Antibacterial activity against Acinetobacter sp.; assay type: functional; how it was run: as §2
Salmonella typhimurium = assay: Antibacterial activity against Salmonella enterica serovar Typhimurium; assay type: functional, Salmonella enterica subsp. enterica serovar Typhimurium; how it was run: as §2
Proteus vulgaris = assay: Antibacterial activity against Proteus vulgaris; assay type: functional; how it was run: as §2
[9] = test system: Peptoniphilus asaccharolyticus; assay: Antibacterial activity against Peptostreptococcus asaccharolyticus; assay type: functional; how it was run: as §4
[10] = test system: Peptostreptococcus anaerobius; assay: Antibacterial activity against Peptostreptococcus anaerobius; assay type: functional; how it was run: as §4
Enterococcus faecalis = assay: Antibacterial activity against VanA-resistant Enterococcus faecalis; assay type: functional; how it was run: as §3
Burkholderia cepacia = assay: Antibacterial activity against Burkholderia cepacia; assay type: functional; how it was run: as §2
Streptococcus salivarius = assay: Antibacterial activity against Streptococcus salivarius; assay type: functional; how it was run: as §5
Shigella sonnei = assay: Antibacterial activity against Shigella sonnei; assay type: functional; how it was run: as §2
Fusobacterium nucleatum = assay: Antibacterial activity against Fusobacterium nucleatum; assay type: functional; how it was run: as §4
Prevotella sp. = assay: Antibacterial activity against Prevotella sp.; assay type: functional; how it was run: as §4
Salmonella enteritidis = assay: Antibacterial activity against Salmonella enterica serovar Enteritidis; assay type: functional, Salmonella enterica subsp. enterica serovar Enteritidis; how it was run: as §2
Neisseria gonorrhoeae = assay: Antibacterial activity against Neisseria gonorrhoeae; assay type: functional; how it was run: as §6
Streptococcus pneumoniae [11] = assay: Antibacterial activity against levofloxacin-resistant Streptococcus pneumoniae; assay type: functional; how it was run: as §3
Cutibacterium acnes = assay: Antibacterial activity against Propionibacterium acnes; assay type: functional
Pseudomonas aeruginosa = assay: Antibacterial activity against Pseudomonas aeruginosa; assay type: functional; how it was run: as §2
Streptococcus pneumoniae [12] = assay: Antibacterial activity against penicillin-intermediate resistant Streptococcus pneumoniae; assay type: functional; how it was run: as §3
Klebsiella oxytoca = assay: Antibacterial activity against Klebsiella oxytoca; assay type: functional; how it was run: as §2

Cc1c(N2CC[C@@H]([C@H](C)N)C2)c(F)cc2c(=O)n(N)c(=O)n(C3CC3)c12
16 µg/mL: MIC90 (Bacteroides ovatus) | MIC90 [5]
1 µg/mL: MIC50 (Escherichia coli) | MIC90 (Hoylesella oralis) | MIC50 (Enterococcus faecium [6]) | MIC90 (Shigella dysenteriae) | MIC50 (Acinetobacter sp.) | MIC90 (Salmonella typhimurium) | MIC (Proteus vulgaris) | MIC90 (Shigella sonnei) | MIC90 (Prevotella sp.) | MIC90 (Salmonella enteritidis) | MIC50 (Klebsiella oxytoca)
0.25 µg/mL: MIC50 (Moraxella catarrhalis [1]) | MIC50 (Corynebacterium jeikeium) | MIC90 (Corynebacterium jeikeium) | MIC50 (Staphylococcus aureus) | MIC50 (Moraxella catarrhalis [3]) | MIC50 (Legionella pneumophila) | MIC90 (Legionella pneumophila) | MIC50 (Neisseria meningitidis) | MIC50 (Hoylesella oralis) | MIC50 (Corynebacterium sp.) | MIC90 (Corynebacterium sp.) | MIC90 (Haemophilus influenzae) | MIC50 (Prevotella sp.) | MIC50 (Neisseria gonorrhoeae)
0.125 µg/mL: MIC50 [4] | MIC90 [4] | MIC50 (Haemophilus influenzae) | MIC90 [8] | MIC (Enterococcus faecalis)
4 µg/mL: MIC90 (Bacteroides fragilis) | MIC50 (Bacteroides ovatus) | MIC50 [5] | MIC90 (Cutibacterium acnes) | MIC50 (Pseudomonas aeruginosa)
32 µg/mL: MIC50 (Burkholderia cepacia) | MIC90 (Pseudomonas aeruginosa)
0.5 µg/mL: MIC90 (Moraxella catarrhalis [1]) | MIC50 (Clostridioides difficile) | MIC90 (Staphylococcus aureus) | MIC90 (Moraxella catarrhalis [3]) | MIC90 (Neisseria meningitidis) | MIC (Enterococcus faecium [7]) | MIC50 (Shigella dysenteriae) | MIC50 (Salmonella typhimurium) | MIC50 (Shigella sonnei) | MIC50 (Salmonella enteritidis) | MIC90 (Neisseria gonorrhoeae)
8 µg/mL: MIC90 (Morganella morganii) | MIC90 (Klebsiella pneumoniae) | MIC90 (Acinetobacter sp.)
2 µg/mL: MIC90 (Clostridioides difficile) | MIC50 (Morganella morganii) | MIC50 (Bacteroides fragilis) | MIC90 (Escherichia coli) | MIC50 (Klebsiella pneumoniae) | MIC90 (Enterococcus faecium [6]) | MIC50 (Cutibacterium acnes) | MIC90 (Klebsiella oxytoca)
0.03 µg/mL: MIC50 (Streptococcus pneumoniae [2]) | MIC90 (Streptococcus pneumoniae [2]) | MIC50 (Streptococcus viridans) | MIC90 (Streptococcus viridans) | MIC (Anaerococcus prevotii) | MIC (Finegoldia magna) | MIC50 (Streptococcus pyogenes) | MIC90 (Streptococcus pyogenes) | MIC [9] | MIC [10] | MIC50 (Streptococcus salivarius) | MIC90 (Streptococcus salivarius) | MIC50 (Streptococcus pneumoniae [11]) | MIC50 (Streptococcus pneumoniae [12])
0.06 µg/mL: MIC (Staphylococcus warneri) | MIC50 [8] | MIC (Fusobacterium nucleatum) | MIC90 (Streptococcus pneumoniae [11]) | MIC90 (Streptococcus pneumoniae [12])
64 µg/mL: MIC90 (Burkholderia cepacia)
